# Laboratory results reported in ChEMBL document CHEMBL3774321, “Systematic diversification of benzylidene heterocycles yields novel inhibitor scaffolds selective for Dyrk1A, Clk1 and CK2” (Eur J Med Chem, 2016).
# Calls of active or inactive are those of the source. The rule behind the calls is not given here.
# Tests used:
# [1] = molecular target: Myosin light chain kinase, smooth muscle (Homo sapiens) (UniProt Q15746); test: Inhibition of recombinant human GST-tagged MYLK expressed in baculovirus expression system at 5 uM by lantha screen kinase binding assay relative to control
# Summary of the method: (§1)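 Binding-displacement format: the compound competes with an Alexa Fluor-conjugated tracer for binding to the kinase ATP site, rather than a peptide phosphorylation read-out.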
# [2] = molecular target: Proto-oncogene tyrosine-protein kinase ROS (Homo sapiens) (UniProt P08922); test: Inhibition of recombinant human GST-tagged ROS1 expressed in baculovirus expression system at 5 uM by lantha screen kinase binding assay relative to control; summary of the method: as §1
# [3] = molecular target: Mitogen-activated protein kinase 8 (Homo sapiens) (UniProt P45983); test: Inhibition of full length recombinant human His-tagged MAPK8 expressed in baculovirus expression system at 5 uM by lantha screen kinase binding assay relative to control; summary of the method: as §1
# [4] = molecular target: Dual specificity tyrosine-phosphorylation-regulated kinase 3 (Homo sapiens) (UniProt O43781); test: Inhibition of full length recombinant human GST-tagged DYRK3 expressed in baculovirus expression system at 5 uM by lantha screen kinase binding assay relative to control
# Chain of Dual specificity tyrosine-phosphorylation-regulated kinase 3 (Homo sapiens) (O43781 whole entry): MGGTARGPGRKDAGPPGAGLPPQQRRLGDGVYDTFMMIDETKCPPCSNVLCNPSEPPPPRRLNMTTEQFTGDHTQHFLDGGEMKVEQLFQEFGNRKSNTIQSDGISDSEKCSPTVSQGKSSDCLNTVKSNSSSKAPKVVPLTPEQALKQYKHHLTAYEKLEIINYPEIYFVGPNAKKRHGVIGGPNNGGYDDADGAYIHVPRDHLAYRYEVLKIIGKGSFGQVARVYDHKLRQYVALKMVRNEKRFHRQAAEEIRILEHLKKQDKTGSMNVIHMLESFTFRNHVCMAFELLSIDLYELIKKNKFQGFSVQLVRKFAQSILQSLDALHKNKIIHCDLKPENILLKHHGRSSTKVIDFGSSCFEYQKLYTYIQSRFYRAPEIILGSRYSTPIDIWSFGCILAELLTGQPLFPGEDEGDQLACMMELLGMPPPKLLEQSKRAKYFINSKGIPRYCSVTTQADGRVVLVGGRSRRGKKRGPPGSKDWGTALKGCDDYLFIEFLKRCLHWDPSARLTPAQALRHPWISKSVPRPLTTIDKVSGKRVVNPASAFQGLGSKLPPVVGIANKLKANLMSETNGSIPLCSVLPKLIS
# [5] = molecular target: Dual specificity protein kinase CLK2 (Homo sapiens) (UniProt P49760); test: Inhibition of recombinant human GST-tagged CLK2 expressed in baculovirus expression system at 5 uM by lantha screen kinase binding assay relative to control; summary of the method: as §1
# [6] = molecular target: Casein kinase I isoform epsilon (Homo sapiens) (UniProt P49674); test: Inhibition of full length recombinant human His-tagged CSNK1E expressed in baculovirus expression system at 5 uM by lantha screen kinase binding assay relative to control
# [7] = molecular target: Casein kinase I isoform gamma-2 (Homo sapiens) (UniProt P78368); test: Inhibition of full length recombinant human His-tagged CSNK1G2 expressed in baculovirus expression system at 5 uM by lantha screen kinase binding assay relative to control; summary of the method: as §1
# [8] = molecular target: Mitogen-activated protein kinase kinase kinase 9 (Homo sapiens) (UniProt P80192); test: Inhibition of recombinant human GST-tagged MAP3K9 expressed in baculovirus expression system at 5 uM by lantha screen kinase binding assay relative to control; summary of the method: as §1
# Chain of Mitogen-activated protein kinase kinase kinase 9 (Homo sapiens) (P80192 whole entry, looked up): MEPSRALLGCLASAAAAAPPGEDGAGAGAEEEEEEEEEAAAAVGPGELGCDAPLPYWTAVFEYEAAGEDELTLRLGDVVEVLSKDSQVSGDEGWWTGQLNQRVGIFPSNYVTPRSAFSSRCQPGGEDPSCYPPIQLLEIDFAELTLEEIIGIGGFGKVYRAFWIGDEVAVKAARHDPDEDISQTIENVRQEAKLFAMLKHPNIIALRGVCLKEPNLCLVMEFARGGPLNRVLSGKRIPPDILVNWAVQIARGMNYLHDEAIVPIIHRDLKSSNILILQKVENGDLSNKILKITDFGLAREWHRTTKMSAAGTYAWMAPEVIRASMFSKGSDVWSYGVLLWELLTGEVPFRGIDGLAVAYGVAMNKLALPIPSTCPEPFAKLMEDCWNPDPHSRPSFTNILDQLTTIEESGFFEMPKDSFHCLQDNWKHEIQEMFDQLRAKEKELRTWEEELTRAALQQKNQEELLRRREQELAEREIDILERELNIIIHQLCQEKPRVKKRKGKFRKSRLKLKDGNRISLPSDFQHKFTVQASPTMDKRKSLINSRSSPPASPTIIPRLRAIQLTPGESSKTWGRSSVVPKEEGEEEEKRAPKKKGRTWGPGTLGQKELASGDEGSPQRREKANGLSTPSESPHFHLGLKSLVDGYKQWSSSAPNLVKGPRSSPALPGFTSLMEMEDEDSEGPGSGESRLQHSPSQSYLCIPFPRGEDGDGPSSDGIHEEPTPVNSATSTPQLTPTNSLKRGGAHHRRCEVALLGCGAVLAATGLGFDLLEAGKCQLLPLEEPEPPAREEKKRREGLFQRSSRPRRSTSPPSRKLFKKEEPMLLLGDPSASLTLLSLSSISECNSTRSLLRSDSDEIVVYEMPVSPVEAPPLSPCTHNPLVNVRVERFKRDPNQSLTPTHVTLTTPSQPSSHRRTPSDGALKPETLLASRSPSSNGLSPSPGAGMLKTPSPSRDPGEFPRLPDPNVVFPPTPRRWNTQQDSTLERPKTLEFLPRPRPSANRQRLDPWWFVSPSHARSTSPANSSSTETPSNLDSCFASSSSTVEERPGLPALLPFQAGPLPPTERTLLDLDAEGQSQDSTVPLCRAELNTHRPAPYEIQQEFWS
# [9] = molecular target: Mitogen-activated protein kinase 14 (Homo sapiens) (UniProt Q16539); test: Inhibition of full length recombinant human GST-tagged MAPK14 expressed in Escherichia coli at 5 uM by lantha screen kinase binding assay relative to control
# Chain of Mitogen-activated protein kinase 14 (Homo sapiens) (Q16539 whole entry): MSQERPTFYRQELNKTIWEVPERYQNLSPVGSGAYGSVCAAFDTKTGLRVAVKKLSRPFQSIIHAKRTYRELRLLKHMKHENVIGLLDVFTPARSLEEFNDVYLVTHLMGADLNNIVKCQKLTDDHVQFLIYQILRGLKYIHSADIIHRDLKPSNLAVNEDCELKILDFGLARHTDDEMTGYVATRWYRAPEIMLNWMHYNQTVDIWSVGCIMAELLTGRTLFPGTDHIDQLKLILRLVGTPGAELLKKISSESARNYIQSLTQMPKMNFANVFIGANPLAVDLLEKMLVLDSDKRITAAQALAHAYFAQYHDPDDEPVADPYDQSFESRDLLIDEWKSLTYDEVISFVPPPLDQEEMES
# [10] = molecular target: T1, Myosin light chain kinase 2, skeletal/cardiac muscle (Homo sapiens, UniProt Q9H1R3); test: Inhibition of full length recombinant human N-terminal GST-tagged skeletal MYLK2 expressed in baculovirus expression system at 5 uM by lantha screen kinase binding assay relative to control; summary of the method: as §1
# T1 sequence (Q9H1R3 whole entry): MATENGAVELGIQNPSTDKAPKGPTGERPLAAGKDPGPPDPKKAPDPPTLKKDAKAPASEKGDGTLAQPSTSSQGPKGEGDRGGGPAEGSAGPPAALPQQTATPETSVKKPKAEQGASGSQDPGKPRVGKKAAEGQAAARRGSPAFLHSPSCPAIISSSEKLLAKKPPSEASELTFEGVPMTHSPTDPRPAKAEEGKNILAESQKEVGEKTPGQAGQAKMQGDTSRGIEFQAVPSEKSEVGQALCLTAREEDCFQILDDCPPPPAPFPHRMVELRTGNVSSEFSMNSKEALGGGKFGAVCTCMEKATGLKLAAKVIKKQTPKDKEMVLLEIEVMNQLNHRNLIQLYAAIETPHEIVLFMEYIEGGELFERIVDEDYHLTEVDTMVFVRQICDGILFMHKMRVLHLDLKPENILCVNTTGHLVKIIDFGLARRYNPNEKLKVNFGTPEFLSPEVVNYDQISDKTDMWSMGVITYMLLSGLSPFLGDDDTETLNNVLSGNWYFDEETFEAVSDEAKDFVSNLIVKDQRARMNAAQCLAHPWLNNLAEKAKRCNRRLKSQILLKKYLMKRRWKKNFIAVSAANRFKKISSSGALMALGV
# [11] = molecular target: Glycogen synthase kinase-3 beta (Homo sapiens) (UniProt P49841); test: Inhibition of full length recombinant human His-tagged GSK3beta expressed in baculovirus expression system at 5 uM by lantha screen kinase binding assay relative to control; summary of the method: as §1
# Chain of Glycogen synthase kinase-3 beta (Homo sapiens) (P49841 whole entry, looked up): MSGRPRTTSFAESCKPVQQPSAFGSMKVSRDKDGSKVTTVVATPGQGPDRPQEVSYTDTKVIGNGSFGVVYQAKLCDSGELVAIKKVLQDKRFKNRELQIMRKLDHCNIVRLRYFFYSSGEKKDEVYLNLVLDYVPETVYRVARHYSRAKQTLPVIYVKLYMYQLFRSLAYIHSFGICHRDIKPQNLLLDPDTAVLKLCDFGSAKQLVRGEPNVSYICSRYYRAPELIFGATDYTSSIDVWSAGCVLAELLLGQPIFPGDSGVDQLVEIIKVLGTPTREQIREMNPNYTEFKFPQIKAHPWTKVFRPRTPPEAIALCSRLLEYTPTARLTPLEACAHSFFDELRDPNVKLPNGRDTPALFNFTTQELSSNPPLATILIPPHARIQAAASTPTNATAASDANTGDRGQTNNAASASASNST
# [12] = molecular target: Dual specificity tyrosine-phosphorylation-regulated kinase 4 (Homo sapiens) (UniProt Q9NR20); test: Inhibition of full length recombinant human GST-tagged DYRK4 expressed in baculovirus expression system at 5 uM by lantha screen kinase binding assay relative to control
# [13] = molecular target: cAMP-dependent protein kinase catalytic subunit alpha (Homo sapiens) (UniProt P17612); test: Inhibition of recombinant human His-tagged PRKACA expressed in Escherichia coli at 1 uM by lantha screen kinase binding assay relative to control; summary of the method: as §1
# [14] = molecular target: T2, Serine/threonine-protein kinase pim-1 (Homo sapiens, UniProt P11309); test: Inhibition of PIM1 (unknown origin)
# Summary of the method: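 Calculated from means of duplicates differing by less than 7%.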
# [15] = molecular target: Tyrosine-protein kinase ABL1 (Homo sapiens) (UniProt P00519); test: Inhibition of recombinant human His-tagged ABL1 expressed in baculovirus expression system at 1 uM by lantha screen kinase binding assay relative to control; summary of the method: as §1
# Chain of Tyrosine-protein kinase ABL1 (Homo sapiens) (P00519 whole entry): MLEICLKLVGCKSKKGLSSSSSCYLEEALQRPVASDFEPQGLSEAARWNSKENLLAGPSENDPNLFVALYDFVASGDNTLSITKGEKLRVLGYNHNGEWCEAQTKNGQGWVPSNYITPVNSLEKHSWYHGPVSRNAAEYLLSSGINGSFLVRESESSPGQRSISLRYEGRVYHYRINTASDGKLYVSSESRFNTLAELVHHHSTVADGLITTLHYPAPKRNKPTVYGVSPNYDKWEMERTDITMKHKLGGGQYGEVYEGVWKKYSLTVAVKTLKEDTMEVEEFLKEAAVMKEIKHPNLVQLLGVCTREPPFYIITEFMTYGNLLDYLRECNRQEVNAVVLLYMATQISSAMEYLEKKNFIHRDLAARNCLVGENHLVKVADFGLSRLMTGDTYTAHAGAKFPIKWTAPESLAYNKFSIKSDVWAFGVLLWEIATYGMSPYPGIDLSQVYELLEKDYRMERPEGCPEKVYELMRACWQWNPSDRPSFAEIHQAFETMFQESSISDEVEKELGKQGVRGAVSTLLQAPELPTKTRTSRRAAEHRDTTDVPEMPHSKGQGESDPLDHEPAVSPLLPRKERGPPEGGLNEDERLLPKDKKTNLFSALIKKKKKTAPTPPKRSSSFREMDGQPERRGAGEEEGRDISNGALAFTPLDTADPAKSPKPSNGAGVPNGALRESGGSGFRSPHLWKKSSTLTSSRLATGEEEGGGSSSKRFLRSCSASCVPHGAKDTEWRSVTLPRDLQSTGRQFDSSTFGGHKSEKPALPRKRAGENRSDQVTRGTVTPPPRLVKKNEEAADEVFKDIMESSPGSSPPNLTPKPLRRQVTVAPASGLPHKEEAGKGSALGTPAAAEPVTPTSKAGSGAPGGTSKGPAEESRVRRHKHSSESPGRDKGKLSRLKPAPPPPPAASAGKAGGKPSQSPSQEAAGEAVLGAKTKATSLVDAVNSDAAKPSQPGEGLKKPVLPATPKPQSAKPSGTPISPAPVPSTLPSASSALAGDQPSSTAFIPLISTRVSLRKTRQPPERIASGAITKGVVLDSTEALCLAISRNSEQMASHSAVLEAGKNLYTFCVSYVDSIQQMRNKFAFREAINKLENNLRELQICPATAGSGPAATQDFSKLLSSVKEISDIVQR
# [16] = molecular target: Mitogen-activated protein kinase kinase kinase 9 (Homo sapiens) (UniProt P80192); test: Inhibition of recombinant human GST-tagged MAP3K9 expressed in baculovirus expression system at 1 uM by lantha screen kinase binding assay relative to control; summary of the method: as §1
# [17] = molecular target: T1, Myosin light chain kinase 2, skeletal/cardiac muscle; test: Inhibition of full length recombinant human N-terminal GST-tagged MLCK expressed in baculovirus expression system at 1 uM by lantha screen kinase binding assay relative to control; summary of the method: as §1
# [18] = molecular target: Casein kinase I isoform delta (Homo sapiens) (UniProt P48730); test: Inhibition of full length recombinant human GST-tagged CSNK1D expressed in baculovirus expression system at 1 uM by lantha screen kinase binding assay relative to control
# [19] = molecular target: T1, Myosin light chain kinase 2, skeletal/cardiac muscle; test: Inhibition of full length recombinant human N-terminal GST-tagged MLCK expressed in baculovirus expression system by lantha screen kinase binding assay; summary of the method: as §1
# [20] = molecular target: MAP kinase-interacting serine/threonine-protein kinase 1 (Homo sapiens) (UniProt Q9BUB5); test: Inhibition of full length recombinant human N-terminal GST-tagged MKNK1 expressed in insect cells at 1 uM by lantha screen kinase binding assay relative to control; summary of the method: as §1
# Chain of MAP kinase-interacting serine/threonine-protein kinase 1 (Homo sapiens) (Q9BUB5 whole entry, looked up): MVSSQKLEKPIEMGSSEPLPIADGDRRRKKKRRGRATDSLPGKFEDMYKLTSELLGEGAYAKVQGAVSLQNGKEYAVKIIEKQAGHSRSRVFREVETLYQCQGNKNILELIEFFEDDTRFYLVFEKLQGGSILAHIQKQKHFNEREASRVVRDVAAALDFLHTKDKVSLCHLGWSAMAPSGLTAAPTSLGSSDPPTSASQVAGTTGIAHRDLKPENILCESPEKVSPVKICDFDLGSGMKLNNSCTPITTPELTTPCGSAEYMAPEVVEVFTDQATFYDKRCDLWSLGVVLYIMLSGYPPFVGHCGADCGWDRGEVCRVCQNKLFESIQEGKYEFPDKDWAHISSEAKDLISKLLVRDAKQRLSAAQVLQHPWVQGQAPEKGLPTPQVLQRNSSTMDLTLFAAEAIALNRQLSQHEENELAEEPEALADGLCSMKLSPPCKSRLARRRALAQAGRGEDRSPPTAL
# [21] = molecular target: Serine/threonine-protein kinase pim-2 (Homo sapiens) (UniProt Q9P1W9); test: Inhibition of full length recombinant human GST-tagged PIM2 expressed in baculovirus expression system at 1 uM by lantha screen kinase binding assay relative to control
# [22] = molecular target: Calcium/calmodulin-dependent protein kinase type II subunit alpha (Homo sapiens) (UniProt Q9UQM7); test: Inhibition of full length recombinant human His-tagged CAMK2A expressed in baculovirus expression system at 1 uM by lantha screen kinase binding assay relative to control
# [23] = molecular target: T2, Serine/threonine-protein kinase pim-1; test: Inhibition of PIM1 (unknown origin) at 1 uM relative to control
# Summary of the method: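 Single-point screen at 1 μM compound. Percent inhibition is the mean of two separate measurements, each run in duplicate.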
# Target sequence in this assay (P11309 whole entry, looked up): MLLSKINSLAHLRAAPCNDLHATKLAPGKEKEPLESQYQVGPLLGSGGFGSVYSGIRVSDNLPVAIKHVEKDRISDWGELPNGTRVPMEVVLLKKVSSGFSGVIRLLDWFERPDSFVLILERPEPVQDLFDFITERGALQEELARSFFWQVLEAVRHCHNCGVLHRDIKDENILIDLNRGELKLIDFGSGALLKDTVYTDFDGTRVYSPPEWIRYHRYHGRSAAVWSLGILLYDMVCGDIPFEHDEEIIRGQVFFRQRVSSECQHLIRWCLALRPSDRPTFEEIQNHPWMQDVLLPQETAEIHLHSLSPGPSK
# [24] = molecular target: MAP kinase-interacting serine/threonine-protein kinase 2 (Homo sapiens) (UniProt Q9HBH9); test: Inhibition of full length recombinant human N-terminal GST-tagged MKNK2 expressed in insect cells at 1 uM by lantha screen kinase binding assay relative to control; summary of the method: as §1
# [25] = molecular target: T3, Dual specificity protein kinase CLK3 (Homo sapiens, UniProt P49761); test: Inhibition of recombinant human GST-tagged CLK3 expressed in baculovirus expression system at 1 uM by lantha screen kinase binding assay relative to control; summary of the method: as §1
# [26] = molecular target: Mitogen-activated protein kinase 14 (Homo sapiens) (UniProt Q16539); test: Inhibition of full length recombinant human GST-tagged MAPK14 expressed in Escherichia coli at 1 uM by lantha screen kinase binding assay relative to control
# [27] = molecular target: Activin receptor type-1 (Homo sapiens) (UniProt Q04771); test: Inhibition of recombinant human GST-tagged ACVR1 expressed in baculovirus expression system at 1 uM by lantha screen kinase binding assay relative to control; summary of the method: as §1
# [28] = molecular target: Glycogen synthase kinase-3 beta (Homo sapiens) (UniProt P49841); test: Inhibition of full length recombinant human His-tagged GSK3beta expressed in baculovirus expression system at 1 uM by lantha screen kinase binding assay relative to control; summary of the method: as §1
# [29] = molecular target: T3, Dual specificity protein kinase CLK3; test: Inhibition of recombinant human GST-tagged CLK3 expressed in baculovirus expression system by lantha screen kinase binding assay; summary of the method: as §1
# [30] = molecular target: T2, Serine/threonine-protein kinase pim-1; test: Inhibition of PIM1 (unknown origin) at 5 uM relative to control
# Target sequence in this assay (P11309 whole entry, looked up): as above
# Plasma = test: Metabolic stability in rat plasma assessed as drug degradation at 1 uM after 120 mins by LC-MS/MS analysis; type: ADME, cell-free; settings: 2 h
# Summary of the method: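 Compound (1 µM) in pooled heparinised rat plasma at 37 °C, sampled at 0, 5, 15, 30, 60 and 120 min. Reaction stopped with 5 volumes of cold acetonitrile containing internal standard. Remaining compound was measured by LC-MS/MS; means of two experiments.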
compound,measurement,setting,value
O=C1NC(=S)S/C1=C\c1ccc2ncsc2c1,inhibition,[1],inactive
same,inhibition,[2],inactive
same,inhibition,[3],14%
same,inhibition,[4],7%
same,inhibition,[5],65%
same,inhibition,[6],inactive
same,inhibition,[7],inactive
same,inhibition,[8],inactive
same,inhibition,[9],inactive
same,inhibition,[10],inactive
same,inhibition,[11],8%
same,inhibition,[12],inactive
O=C1NC(=S)S/C1=C\c1ccc2ncccc2c1,inhibition,[13],inactive
same,IC50,[14],103 nM
same,inhibition,[15],14%
same,inhibition,[16],2%
same,inhibition,[17],89%
same,inhibition,[18],11%
same,IC50,[19],157 nM
same,inhibition,[20],44%
same,inhibition,[21],31%
same,inhibition,[22],7%
same,inhibition,[23],89%
same,inhibition,[24],34%
same,inhibition,[25],95%
same,inhibition,[26],6%
same,inhibition,[27],37%
same,inhibition,[28],10%
same,IC50,[29],86.6 nM
CC1C/C(=C\c2ccc3c(c2)CCO3)C(=O)O1 (stereo unspecified),inhibition,[30],19%
same,Stability,Plasma,Stable
